Here are results for 17 compounds from ChEMBL document CHEMBL1147206, “Synthetic cinnamylphenol derivatives as cancer chemopreventive agents” (2007).

Experiment [1] deals with Raji. As to the kind of experiment: Survival of Raji cells at 3.2 nmol by trypan blue staining method. In kind it is functional, Homo sapiens. The essentials:
(§1)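 Raji cells (EBV genome-carrying, non-producer) grown to 10⁶ cells/mL, centrifuged, resuspended in RPMI 1640 with 10% FCS, 4 mM n-butyric acid and 32 pmol TPA (20 ng/mL), plus test compound in DMSO (32, 16, 3.2 or 0.32 nmol; 1000–10 mol ratio/TPA). Incubated 37 °C, 48 h; viability counted by hemocytometer with Trypan Blue; ≥60% survival required.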

For experiment [2], the system named is Human gammaherpesvirus 4. Briefly: TPA-induced EBV early antigen activation in Raji cells at 3.2 nmol relative to control.
The test system of experiment [3] is Human gammaherpesvirus 4. As to the kind of experiment: TPA-induced EBV early antigen activation in Raji cells at 0.32 nmol relative to control.
In experiment [4] the test system is Raji. Briefly: Survival of Raji cells at 32 nmol by trypan blue staining method. In kind it is functional, Homo sapiens. The essentials:
as §1

Experiment [5] deals with Human gammaherpesvirus 4. As to the kind of experiment: TPA-induced EBV early antigen activation in Raji cells at 32 nmol relative to control.
The test system of experiment [6] is Raji. Briefly: Survival of Raji cells at 16 nmol by trypan blue staining method. The class given is functional, Homo sapiens. The method, boiled down: as §1
Experiment [7] has as its system Human gammaherpesvirus 4. Briefly: TPA-induced EBV early antigen activation in Raji cells at 16 nmol relative to control.
Experiment [8] concerns Raji. Briefly: Survival of Raji cells at 0.32 nmol by trypan blue staining method. In kind it is functional, Homo sapiens. The method, boiled down: as §1

For `COc1cc(/C=C/Cc2ccc(O)c(O)c2OC)ccc1OC(C)=O`, the Survival is more than 80% with Raji [1], 60% in the experiment on Raji [4], more than 80% with Raji [6] and more than 80% with Raji [8]. Further, the EBV-EA activation was 74% in the experiment on Human gammaherpesvirus 4 [2], 100% in the experiment on Human gammaherpesvirus 4 [3], 9.4% in the experiment with Human gammaherpesvirus 4 [5] and 36.1% with Human gammaherpesvirus 4 [7].

For `COc1ccc(C/C=C/c2ccccc2)c(OC)c1O`, the Survival in the experiment with Raji [1] is more than 80%; in the experiment with Raji [4], 60%; with Raji [6] it was more than 80%; in the experiment with Raji [8], more than 80%. Further, the EBV-EA activation in the experiment on Human gammaherpesvirus 4 [2] was 76.9%; with Human gammaherpesvirus 4 [3] it was 100%; in the experiment with Human gammaherpesvirus 4 [5] it was 14.1%; in the experiment on Human gammaherpesvirus 4 [7] it was 41.2%.

In the case of `COc1cc(/C=C/Cc2ccc(O)c(O)c2OC)ccc1O`, the Survival is more than 80% in the experiment on Raji [1], 60% in the experiment with Raji [4], more than 80% with Raji [6] and more than 80% in the experiment on Raji [8]. Moreover, the EBV-EA activation in the experiment with Human gammaherpesvirus 4 [2] stood at 70.2%; in the experiment with Human gammaherpesvirus 4 [3] it was 95.7%; in the experiment on Human gammaherpesvirus 4 [5], 7.5%; with Human gammaherpesvirus 4 [7], 43.7%.

On to `COc1ccc(C/C=C/c2ccccc2)c(O)c1`, for which the Survival is on record as more than 80% in the experiment with Raji [1], 60% with Raji [4], more than 80% in the experiment on Raji [6] and more than 80% with Raji [8]. Moreover, the EBV-EA activation is on record as 73.7% in the experiment on Human gammaherpesvirus 4 [2], 100% with Human gammaherpesvirus 4 [3], 20.7% with Human gammaherpesvirus 4 [5] and 45.1% in the experiment with Human gammaherpesvirus 4 [7].

For the compound `COc1c(C/C=C/c2ccccc2)ccc(O)c1C/C=C/c1ccccc1`, the Survival was more than 80% in the experiment on Raji [1], 60% in the experiment with Raji [4], more than 80% with Raji [6] and more than 80% in the experiment with Raji [8]. The EBV-EA activation with Human gammaherpesvirus 4 [2] stood at 68.2%; in the experiment on Human gammaherpesvirus 4 [3], 100%; in the experiment on Human gammaherpesvirus 4 [5], 12.8%; in the experiment on Human gammaherpesvirus 4 [7], 41.5%.

`COc1cc(O)ccc1C/C=C/c1ccccc1`: the Survival is on record as more than 80% in the experiment with Raji [1], 60% with Raji [4], more than 80% in the experiment on Raji [6] and more than 80% with Raji [8]. Also, the EBV-EA activation with Human gammaherpesvirus 4 [2] is given as 73.2%; in the experiment on Human gammaherpesvirus 4 [3], 100%; in the experiment with Human gammaherpesvirus 4 [5] it was 18.1%; in the experiment with Human gammaherpesvirus 4 [7] it was 44.7%.

With `COc1ccc(C/C=C/c2ccccc2)c(O)c1O`, the Survival in the experiment with Raji [1] is given as more than 80%; in the experiment with Raji [4], 60%; in the experiment on Raji [6] it was more than 80%; in the experiment on Raji [8] it was more than 80%. Moreover, the EBV-EA activation with Human gammaherpesvirus 4 [2] stood at 71.5%; in the experiment on Human gammaherpesvirus 4 [3] it was 100%; with Human gammaherpesvirus 4 [5], 10.8%; in the experiment with Human gammaherpesvirus 4 [7], 42.5%.

With `COc1ccc(C/C=C/c2ccccc2)c(O)c1OC`, the Survival in the experiment with Raji [1] is recorded as more than 80%; in the experiment on Raji [4] it was 60%; in the experiment on Raji [6], more than 80%; in the experiment on Raji [8], more than 80%. For the same compound, the EBV-EA activation in the experiment with Human gammaherpesvirus 4 [2] amounted to 76.2%; with Human gammaherpesvirus 4 [3] it was 100%; with Human gammaherpesvirus 4 [5], 13.3%; in the experiment on Human gammaherpesvirus 4 [7], 45.5%.

Take `COc1c(C/C=C/c2ccccc2)cc(C/C=C/c2ccccc2)c(O)c1OC`: the Survival is more than 80% in the experiment with Raji [1], 60% in the experiment on Raji [4], more than 80% with Raji [6] and more than 80% in the experiment with Raji [8]. Also, the EBV-EA activation is reported as 75.6% with Human gammaherpesvirus 4 [2], 100% with Human gammaherpesvirus 4 [3], 15.9% in the experiment on Human gammaherpesvirus 4 [5] and 46.4% in the experiment with Human gammaherpesvirus 4 [7].

Consider `COc1c(C/C=C/c2ccccc2)cc(C/C=C/c2ccccc2)c(OC)c1OC`, for which the Survival is more than 80% with Raji [1], 60% in the experiment on Raji [4], more than 80% in the experiment on Raji [6] and more than 80% in the experiment with Raji [8]. The EBV-EA activation with Human gammaherpesvirus 4 [2] worked out at 75.2%; with Human gammaherpesvirus 4 [3], 100%; with Human gammaherpesvirus 4 [5] it was 12.6%; with Human gammaherpesvirus 4 [7] it was 39.8%.

Turning to `COc1cc(/C=C/Cc2ccc(OC)c(O)c2O)ccc1O`, the Survival in the experiment with Raji [1] was more than 80%; with Raji [4], 60%; in the experiment on Raji [6] it was more than 80%; in the experiment with Raji [8] it was more than 80%. The EBV-EA activation in the experiment with Human gammaherpesvirus 4 [2] is 73.2%; in the experiment with Human gammaherpesvirus 4 [3], 95.7%; in the experiment with Human gammaherpesvirus 4 [5], 8.7%; with Human gammaherpesvirus 4 [7] it was 45.5%.

On to `COc1cc(/C=C/Cc2ccc(OC)c(OCC=C(C)C)c2OCC=C(C)C)ccc1OCC=C(C)C`, for which the Survival with Raji [1] was more than 80%; in the experiment with Raji [4] it was 70%; with Raji [6], more than 80%; in the experiment on Raji [8], more than 80%. The EBV-EA activation in the experiment on Human gammaherpesvirus 4 [2] is on record as 61.5%; in the experiment on Human gammaherpesvirus 4 [3], 83.3%; in the experiment on Human gammaherpesvirus 4 [5], 0%; in the experiment on Human gammaherpesvirus 4 [7], 23.6%.

Take `COc1cc(/C=C/Cc2ccc(OC)c(O)c2O)ccc1OC(C)=O`: the Survival with Raji [1] is more than 80%; with Raji [4], 60%; in the experiment with Raji [6] it was more than 80%; in the experiment on Raji [8], more than 80%. Besides, the EBV-EA activation came out at 74.6% with Human gammaherpesvirus 4 [2], 100% with Human gammaherpesvirus 4 [3], 10% in the experiment on Human gammaherpesvirus 4 [5] and 37.6% with Human gammaherpesvirus 4 [7].

With `COc1cccc(O)c1C/C=C/c1ccccc1`, the Survival is listed as more than 80% with Raji [1], 60% in the experiment with Raji [4], more than 80% with Raji [6] and more than 80% in the experiment on Raji [8]. Moreover, the EBV-EA activation was determined as 70.5% in the experiment with Human gammaherpesvirus 4 [2], 100% in the experiment with Human gammaherpesvirus 4 [3], 18.3% in the experiment on Human gammaherpesvirus 4 [5] and 43.7% in the experiment on Human gammaherpesvirus 4 [7].

Regarding `COc1ccc(C/C=C/c2ccccc2)c(OCC=C(C)C)c1`, the Survival in the experiment with Raji [1] is more than 80%; in the experiment on Raji [4], 70%; in the experiment with Raji [6], more than 80%; with Raji [8] it was more than 80%. Moreover, the EBV-EA activation in the experiment with Human gammaherpesvirus 4 [2] worked out at 67.8%; in the experiment with Human gammaherpesvirus 4 [3] it was 91.7%; in the experiment on Human gammaherpesvirus 4 [5] it was 0%; in the experiment on Human gammaherpesvirus 4 [7], 29.9%.

As to `COc1c(O)ccc(C/C=C/c2ccccc2)c1OC`, the Survival in the experiment on Raji [1] is more than 80%; with Raji [4], 60%; with Raji [6] it was more than 80%; in the experiment on Raji [8] it was more than 80%. In addition, the EBV-EA activation stood at 74% in the experiment on Human gammaherpesvirus 4 [2], 100% in the experiment with Human gammaherpesvirus 4 [3], 12.5% in the experiment with Human gammaherpesvirus 4 [5] and 44.3% in the experiment with Human gammaherpesvirus 4 [7].

For the compound `COc1ccc(C/C=C/c2ccccc2)c(OC)c1OC`, the Survival is reported as more than 80% in the experiment with Raji [1], 60% in the experiment with Raji [4], more than 80% with Raji [6] and more than 80% with Raji [8]. The EBV-EA activation with Human gammaherpesvirus 4 [2] is 76.6%; in the experiment with Human gammaherpesvirus 4 [3] it was 100%; in the experiment with Human gammaherpesvirus 4 [5], 14.2%; with Human gammaherpesvirus 4 [7], 41.5%.
